Legend:
[1] = target: T1, zebrafish HDAC10 (Danio rerio, UniProt F1QCV2); test: fixed-point N-acetylputrescine hydrolysis assay; assay type: biochemical
T1 sequence (F1QCV2 1-675): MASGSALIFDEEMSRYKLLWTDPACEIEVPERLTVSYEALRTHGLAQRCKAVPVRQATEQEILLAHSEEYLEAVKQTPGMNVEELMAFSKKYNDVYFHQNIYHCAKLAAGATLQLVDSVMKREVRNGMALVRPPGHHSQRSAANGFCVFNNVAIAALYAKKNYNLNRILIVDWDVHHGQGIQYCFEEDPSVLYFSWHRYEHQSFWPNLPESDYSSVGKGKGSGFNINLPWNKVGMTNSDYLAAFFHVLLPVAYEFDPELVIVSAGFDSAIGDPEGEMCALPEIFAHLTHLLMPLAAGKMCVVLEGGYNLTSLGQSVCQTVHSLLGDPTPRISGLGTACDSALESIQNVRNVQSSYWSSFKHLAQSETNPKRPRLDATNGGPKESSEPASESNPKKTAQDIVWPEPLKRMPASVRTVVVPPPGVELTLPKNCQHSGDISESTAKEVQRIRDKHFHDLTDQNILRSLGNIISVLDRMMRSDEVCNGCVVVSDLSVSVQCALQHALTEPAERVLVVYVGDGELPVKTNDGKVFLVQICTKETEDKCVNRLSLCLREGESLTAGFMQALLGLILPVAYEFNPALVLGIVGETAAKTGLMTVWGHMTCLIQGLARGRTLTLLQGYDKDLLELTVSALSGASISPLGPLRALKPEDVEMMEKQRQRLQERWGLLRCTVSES
Outline: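 N-acetylputrescine 800 μM added; quenched after 45–60 min with sodium bicarbonate plus dansyl chloride, 50 °C 1 h. Dansylated product quantified by LC-MS; IC50 from logistic nonlinear regression.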

[2] = stability in aqueous solution by mass spectrometry; assay type: physicochemical
[3] = ratio of IC50 values against zebrafish HDAC10

Row | Compound | IC50 [1] [µM] | fold greater inhibitory potency than methylketone 2 or methoxymethylketone 3 [1, 3] | fold difference in potencies between inhibitors 7 and 6 [1, 3] [fold] | stability in aqueous solution [2]
1 | CC(=O)CCCCCNCCCN [compound 2, 7-[(3-aminopropyl)amino]heptan-2-one] | 2.3 ± 0.2 | – | – | –
2 | NCCCNCCCCCB(O)O [compound 4, 5-[(3-aminopropyl)amino]pentylboronic acid] | 400 ± 70 | – | – | –
3 | COCC(=O)CCCCCNCCCN [compound 3, 7-[(3-aminopropyl)amino]-1-methoxyheptan-2-one] | 35 ± 0.1 | – | – | –

Now those with a lower IC50 [1], led by results:

Row | IC50 [1] [µM] | fold greater inhibitory potency than methylketone 2 or methoxymethylketone 3 [1, 3] | fold difference in potencies between inhibitors 7 and 6 [1, 3] [fold] | Compound | stability in aqueous solution [2]
4 | 0.08 ± 0.01 | at least 29 fold | – | NCCCNCCCCCC(=O)C(F)(F)F [compound 1, 7-[(3-aminopropyl)amino]-1,1,1-trifluoroheptan-2-one] | –
5 | 0.37 ± 0.02 | – | – | NCCCNCCCCCS [compound 6, 5-[(3-aminopropyl)amino]pentane-1-thiol] | susceptible to oxidation and begins to forms a disulfide in aqueous solution
6 | 0.03 ± 0.01 | – | 12 | CC(=O)SCCCCCNCCCN [compound 7, S-{5-[(3-aminopropyl)amino]pentyl} thioacetate] | stable in aqueous solution

Source: paper PMC6904438 (Biochemistry, 2019)
